Reference: ChEMBL document CHEMBL1155352, “Antiparasitic activities of novel, orally available fumagillin analogs” (Bioorg Med Chem Lett, 2009)
≈ marks a conversion by molar mass, not a printed value. Calls of active or inactive are those of the source. The calls are words filed in the database; no cut-off is given here.

Tests used:
Plasmodium berghei = assay: Antiparasitic activity against Plasmodium berghei infected Swiss Webster mice (Mus musculus) assessed as protection against parasite infection at 25 mg/kg, subcutaneously administered every 12 hrs for 4 days measured after 12 days; assay type: functional, organism-based; set-up: dose 25 mg/kg
Method in brief: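 P. berghei-infected mice, infected on Day 1, dosed subcutaneously with 25 mg/kg every 12 h; PBS-dosed controls. Survival followed over days post infection; each data point mean of triplicates.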

[1] = biological target: Methionine aminopeptidase 2 (Homo sapiens) (UniProt P50579); assay: Inhibition of human MetAP2 assessed as residual activity at 800 nM after 8 hrs by Met-AMC based fluorescence assay
Method in brief: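 Human MetAP2 (80 nM) preincubated with compound at 800 nM for 8 h; remaining free enzyme activity then read by Met-AMC fluorescence and reported as residual activity.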

Entamoeba histolytica = assay: Antiparasitic activity against Entamoeba histolytica HMI:IMSS trophozoites after 60 hrs; assay type: functional, organism-based, HM-1:IMSS
Trypanosoma brucei = assay: Antiparasitic activity against Trypanosoma brucei 427 after 48 hrs; assay type: functional, organism-based
Leishmania donovani = assay: Antiparasitic activity against Leishmania donovani at <100 ug/mL; assay type: functional, organism-based
Plasmodium falciparum [2] = assay: Antiparasitic activity against Plasmodium falciparum D2 infected in human erythrocytes after 72 hrs by FACS; assay type: functional, organism-based
Plasmodium falciparum [3] = assay: Antiparasitic activity against Plasmodium falciparum W2 infected in human erythrocytes after 72 hrs by FACS; assay type: functional, organism-based
[4] = Entamoeba histolytica, HM-1:IMSS, 60 h, read-out: IC50
[5] = Trypanosoma brucei, 427, 48 h, read-out: IC50
[6] = Plasmodium falciparum, D2, 72 h, read-out: IC50
[7] = Plasmodium falciparum, W2, 72 h, read-out: IC50

Chain of Methionine aminopeptidase 2 (Homo sapiens) (P50579 2-478 limits assumed): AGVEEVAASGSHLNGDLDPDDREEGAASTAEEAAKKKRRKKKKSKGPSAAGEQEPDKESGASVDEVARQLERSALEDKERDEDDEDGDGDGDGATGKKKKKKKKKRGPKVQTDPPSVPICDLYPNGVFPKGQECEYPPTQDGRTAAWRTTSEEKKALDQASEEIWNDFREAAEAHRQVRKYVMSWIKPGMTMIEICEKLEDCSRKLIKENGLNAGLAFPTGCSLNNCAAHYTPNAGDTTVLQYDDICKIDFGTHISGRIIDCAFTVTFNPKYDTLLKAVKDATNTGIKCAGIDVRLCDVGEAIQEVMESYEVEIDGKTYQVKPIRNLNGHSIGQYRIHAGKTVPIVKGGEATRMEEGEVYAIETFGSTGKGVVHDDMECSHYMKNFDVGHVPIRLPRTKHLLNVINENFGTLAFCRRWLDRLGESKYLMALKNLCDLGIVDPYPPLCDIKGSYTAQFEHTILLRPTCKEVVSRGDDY

Compound | Activity [1] [%] | IC50 (Entamoeba histolytica; [4]) [µg/mL] | IC50 (Trypanosoma brucei; [5]) [µg/mL] | IC50 (Plasmodium falciparum [2]; [6]) [µg/mL] | IC50 (Plasmodium falciparum [3]; [7]) [µg/mL] | IC50 (Trypanosoma brucei; BLD = below limit of detection) | IC50 (Plasmodium falciparum [2]; BLD = below limit of detection) | IC50 (Entamoeba histolytica; BLD = below limit of detection) | IC50 (Plasmodium falciparum [3]; BLD = below limit of detection) | Activity (Plasmodium berghei) | Activity (Leishmania donovani)
CO[C@@H]1[C@H](OC(=O)N[C@H]2CN3CCC2CC3)CC[C@]2(CO2)[C@H]1[C@@]1(C)O[C@@H]1CC=C(C)C | – | 1.26 (≈ 2.9 µM) | – | – | 0.0394 (≈ 0.0907 µM) | – | – | – | – | – | inactive
CO[C@@H]1[C@H](OC(=O)N[C@@H](C(N)=O)C(C)C)CC[C@]2(CO2)[C@H]1[C@@]1(C)O[C@@H]1CCC(C)(C)O | 90 | – | – | – | – | BLD | – | BLD | BLD | – | inactive
CO[C@@H]1[C@H](OC(=O)N[C@@H](C(=O)NCCCN(C)C)C(C)C)CC[C@]2(CO2)[C@H]1[C@@]1(C)O[C@@H]1CC=C(C)C | – | 2.28 (≈ 4.47 µM) | 25 (≈ 49 µM) | 0.0263 (≈ 0.0516 µM) | – | – | – | – | – | – | inactive
CO[C@@H]1[C@H](OC(=O)NC(=O)CCl)CC[C@]2(CO2)[C@H]1[C@@]1(C)O[C@@H]1CC=C(C)C [O-CHLOROACETYLCARBAMOYLFUMAGILLOL] | – | 0.026 (≈ 0.0647 µM) | 2.8 (≈ 6.97 µM) | – | 0.0123 (≈ 0.0306 µM) | – | – | – | – | – | –
CO[C@@H]1[C@H](OC(=O)/C=C/C=C/C=C/C=C/C(=O)O)CC[C@]2(CO2)[C@H]1[C@@]1(C)O[C@@H]1CC=C(C)C [FUMAGILLIN] | – | 0.005 (≈ 0.0109 µM) | 26 (≈ 56.7 µM) | – | 0.0996 (≈ 0.217 µM) | – | – | – | – | – | –

Second part, led by results:

Activity [1] [%] | IC50 (Entamoeba histolytica; [4]) [µg/mL] | IC50 (Trypanosoma brucei; [5]) [µg/mL] | IC50 (Plasmodium falciparum [2]; [6]) [µg/mL] | IC50 (Plasmodium falciparum [3]; [7]) [µg/mL] | IC50 (Trypanosoma brucei; BLD = below limit of detection) | IC50 (Plasmodium falciparum [2]; BLD = below limit of detection) | IC50 (Entamoeba histolytica; BLD = below limit of detection) | IC50 (Plasmodium falciparum [3]; BLD = below limit of detection) | Compound | Activity (Plasmodium berghei) | Activity (Leishmania donovani)
5 | 1.39 (≈ 2.59 µM) | 19 (≈ 35.5 µM) | 0.0347 (≈ 0.0648 µM) | – | – | – | – | – | CO[C@@H]1[C@H](OC(=O)N[C@@H](C(=O)NCCC2CCCN2C)C(C)C)CC[C@]2(CO2)[C@H]1[C@@]1(C)O[C@@H]1CC=C(C)C (some centres not stated) | Active | inactive
6 | 0.01 (≈ 0.0244 µM) | 28 (≈ 68.2 µM) | – | 0.00774 (≈ 0.0189 µM) | – | – | – | – | CO[C@@H]1[C@H](OC(=O)NN2CCOCC2)CC[C@]2(CO2)[C@H]1[C@@]1(C)O[C@@H]1CC=C(C)C | – | inactive
– | 2.54 (≈ 4.46 µM) | – | – | – | BLD | BLD | – | – | CO[C@@H]1[C@H](OC(=O)NC(C)(C)C(=O)N2CCN(Cc3ccccc3)CC2)CC[C@]2(CO2)[C@H]1[C@@]1(C)O[C@@H]1CC=C(C)C | – | inactive
– | 0.0643 (≈ 0.127 µM) | 55 (≈ 108 µM) | 0.0288 (≈ 0.0567 µM) | – | – | – | – | – | CO[C@@H]1[C@H](OC(=O)N[C@@H](C(=O)NN2CCCCC2)C(C)C)CC[C@]2(CO2)[C@H]1[C@@]1(C)O[C@@H]1CC=C(C)C | – | inactive
4 | 0.497 (≈ 0.913 µM) | 14 (≈ 25.7 µM) | 0.136 (≈ 0.25 µM) | – | – | – | – | – | CO[C@@H]1[C@H](OC(=O)N[C@@H](C(=O)Nc2cccc(C(=O)O)c2)C(C)C)CC[C@]2(CO2)[C@H]1[C@@]1(C)O[C@@H]1CC=C(C)C | – | inactive
8 | 0.087 (≈ 0.199 µM) | – | – | 0.0367 (≈ 0.0839 µM) | BLD | – | – | – | CO[C@@H]1[C@H](OC(=O)N2CCC(C(=O)O)CC2)CC[C@]2(CO2)[C@H]1[C@@]1(C)O[C@@H]1CC=C(C)C | – | inactive
3 | 0.01 (≈ 0.0218 µM) | 42 (≈ 91.4 µM) | – | 0.0205 (≈ 0.0446 µM) | – | – | – | – | CO[C@@H]1[C@H](OC(=O)NCc2ccc(C(=O)O)cc2)CC[C@]2(CO2)[C@H]1[C@@]1(C)O[C@@H]1CC=C(C)C | – | Active
